For six compounds, EC50 and CC50 results are on record in ChEMBL document CHEMBL1137377, “Evaluation of azasterols as anti-parasitics” (J Med Chem, 2006).

A value given as a limit tells only on which side of the number the result lay.

Test [1] relates to Trypanosoma brucei rhodesiense. The test can be described thus: Antitrypanosomal activity against Trypanosoma brucei rhodesiense trypomastigotes. The conditions noted are these: read-out: ED50 (the source's name). Format: functional. An outline of the steps:
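Bloodstream-form STIB900 trypomastigotes grown in HMI-18 + 15% HIFCS at 37 °C, 5% CO2. Seeded at 2 × 10^5/mL onto drug dilutions (top 30 µg/mL) for 72 h. Alamar Blue read 5-6 h later by fluorescence (ex/em 530/585 nm). ED50 by curve fitting.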

The subject of test [2] is Plasmodium falciparum. The test can be described thus: Antimalarial activity against Plasmodium falciparum 3D7. Type of test: functional, organism-based. The conditions noted are these: read-out: ED50 (the source's name). In a few lines: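 Synchronized ring-stage 3D7 culture at 1% parasitemia in RPMI 1640, 5% hematocrit, 37 °C, 5% CO2. Top final drug concentration 30 µg/mL. After 24 h, (3H)-hypoxanthine added (0.2 µCi/well), then 48 h further incubation. Plates freeze/thawed and harvested, and hypoxanthine uptake counted. ED50 by curve fitting.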

The next test concerns Trypanosoma cruzi. The test can be described thus: Antitrypanosomal activity against Trypanosoma cruzi trypomastigotes in CD1 mouse macrophage. Type of test: functional. The following applies: read-out: ED50 (the source's name). In a few lines: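 Starch-induced CD1 peritoneal macrophages plated at 4 × 10^5/mL, infected after 24 h with T. cruzi Tulahuan LAC-Z trypomastigotes. 24 h later, drug exposure for 3 days. ED50 by curve fitting.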

For the next test, the system named is Leishmania donovani. The test can be described thus: Antileishmanial activity against Leishmania donovani amastigotes in CD1 mouse macrophage. Type of test: functional, organism-based. The following applies: read-out: ED50 (the source's name). An outline of the steps:
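Peritoneal macrophages from starch-induced CD1 mice, kept 24 h in RPMI1640 + 10% HIFCS at 37 °C, 5% CO2. Infected with L. donovani MHOM/ET/67/L82 amastigotes from hamster spleen at 5 parasites:1 macrophage. After 24 h, drug exposure for 5 days, overlay replaced day 3. Top concentration 30 µg/mL, quadruplicate. Slides methanol-fixed, Giemsa-stained, counted microscopically. ED50 by curve fitting.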

For test [3], the system named is Plasmodium falciparum. The test can be described thus: Antimalarial activity against Plasmodium falciparum K1. Type of test: functional, organism-based. The conditions noted are these: read-out: ED50 (the source's name).
For a further test, the system named is KB. The test can be described thus: Cytotoxicity against KB cell line. The following applies: Homo sapiens, read-out: TD50 (the source's name). Type of test: functional.

With `COC(=O)CCCCCNC(=O)[C@@H](C)[C@H]1CC[C@H]2C3CC=C4C[C@@H](OC(C)=O)CC[C@]4(C)[C@H]3CC[C@]12C` (stereo partly specified), the EC50 in test [1] was 3.45 µM; in the test on Plasmodium falciparum [2], 21.3 µM; in the test with Trypanosoma cruzi it was 2.54 µM; in the test on Leishmania donovani, over 58 µM; with Plasmodium falciparum [3], 19.8 µM. In addition, the CC50 in the test on KB was over 582 µM.
Take `COC(=O)CCCCCCCNC(=O)[C@@H](C)[C@H]1CC[C@H]2C3CC=C4C[C@@H](OC(C)=O)CC[C@]4(C)[C@H]3CC[C@]12C` (stereo partly specified): the EC50 in test [1] is 0.607 µM; in the test on Plasmodium falciparum [2] it was 21.5 µM; with Trypanosoma cruzi, over 55 µM; with Leishmania donovani, over 55 µM; with Plasmodium falciparum [3] it was 2.87 µM. Also, in the test with KB, the CC50 is over 552 µM.
As to `COC(=O)CCCCCCNC(=O)[C@@H](C)[C@H]1CC[C@H]2C3CC=C4C[C@@H](OC(C)=O)CC[C@]4(C)[C@H]3CC[C@]12C` (stereo partly specified), the EC50 is 7.91 µM in test [1]; 14.4 µM in the test on Plasmodium falciparum [2]; 10.8 µM with Trypanosoma cruzi; over 57 µM in the test on Leishmania donovani; 1.26 µM in the test with Plasmodium falciparum [3]. In the test on KB, the CC50 is over 566 µM.
Regarding `COC(=O)CCCCNC(=O)[C@@H](C)[C@H]1CC[C@H]2C3CC=C4C[C@@H](OC(C)=O)CC[C@]4(C)[C@H]3CC[C@]12C` (stereo partly specified), the EC50 in test [1] was 3.01 µM; in the test with Plasmodium falciparum [2] it was 0.74 µM; with Trypanosoma cruzi it was 2.43 µM; with Leishmania donovani, over 60 µM; in the test with Plasmodium falciparum [3], 8.43 µM. Besides, the CC50 in the test on KB is over 598 µM.
Regarding `COC(=O)CCNC(=O)[C@@H](C)[C@H]1CC[C@H]2C3CC=C4C[C@@H](OC(C)=O)CC[C@]4(C)[C@H]3CC[C@]12C` (stereo partly specified), the EC50 is 6 µM in test [1]; 17.4 µM with Plasmodium falciparum [2]; 3.46 µM with Trypanosoma cruzi; over 63 µM in the test on Leishmania donovani; 19.1 µM in the test on Plasmodium falciparum [3]. For the same compound, the CC50 in the test with KB is 597 µM.
With `COC(=O)CNC(=O)[C@@H](C)[C@H]1CC[C@H]2C3CC=C4C[C@@H](OC(C)=O)CC[C@]4(C)[C@H]3CC[C@]12C` (stereo partly specified), the EC50 is 24 µM in test [1]; 60 µM in the test with Plasmodium falciparum [2]; 42.2 µM in the test on Trypanosoma cruzi; over 65 µM in the test with Leishmania donovani; 9.6 µM in the test with Plasmodium falciparum [3]. In addition, in the test with KB, the CC50 was over 653 µM.
